Assay results reported in ChEMBL document CHEMBL1158454, “Discovery of a potent and orally active hedgehog pathway antagonist (IPI-926)” (J Med Chem, 2009).
Calls of active or inactive are those of the source.

Legend:
[1] = Volume of distribution in cynomolgus monkey at 1 mg/kg, iv; type: ADME, organism-based, Macaca fascicularis; parameters: dose 1 mg/kg, route intravenous; details: in vivo
How it was run: (§1)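 Plasma sampled at 0.083-24 h (T_last 24 h), protein-precipitated with acetonitrile containing jervine internal standard, and quantified by LC/MS/MS. Parameters taken from the concentration-time profile.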

[2] = Volume of distribution in CD1 mouse at 1 mg/kg, iv; type: ADME, organism-based; parameters: dose 1 mg/kg, route intravenous; details: in vivo; how it was run: as §1
[3] = Elimination half life in cynomolgus monkey at 1 mg/kg, iv; type: ADME, organism-based, Macaca fascicularis; parameters: dose 1 mg/kg, route intravenous; details: in vivo, read-out: beta t1/2 (converted); how it was run: as §1
[4] = Oral bioavailability in Sprague-Dawley rat at 5 mg/kg; type: ADME, organism-based; details: in vivo
[5] = Oral bioavailability in Beagle dog at 4 mg/kg; type: ADME, organism-based, Canis lupus familiaris; details: in vivo
in vitro = details: human
[6] = Oral bioavailability in cynomolgus monkey at 4 mg/kg; type: ADME, organism-based, Macaca fascicularis; details: in vivo
[7] = Plasma clearance in Sprague-Dawley rat at 1 mg/kg, iv; type: ADME, organism-based; parameters: dose 1 mg/kg, route intravenous; how it was run: as §1
[8] = Plasma clearance in cynomolgus monkey at 1 mg/kg, iv; type: ADME, organism-based, Macaca fascicularis; parameters: dose 1 mg/kg, route intravenous; how it was run: as §1
[9] = Elimination half life in Beagle dog at 1 mg/kg, iv; type: ADME, organism-based, Canis lupus familiaris; parameters: dose 1 mg/kg, route intravenous; details: in vivo, read-out: beta t1/2 (converted); how it was run: as §1
[10] = Antitumor activity against Ptc+/- Hic+/- mouse B837Tx cells allografted in NOD/SCID mouse assessed as tumor-free interval on 21 days post treatment at 30 mg/kg, po administered daily for 21 days; type: functional
How it was run: (§2)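 NOD/SCID mice given 1 × 10^6 B837Tx cells in the right hind flank. Once tumors reached about 100-200 mm³, N=10/group were gavaged daily for 21 days. Vehicle: 30% (w/w) HPBCD in 0.1 M citrate phosphate buffer, pH 3, dosing solutions 5-10 mg/mL. Tumors measured in two perpendicular dimensions by caliper 3 times weekly. Regrowth monitored over a 21-day post-treatment phase.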

[11] = Volume of distribution in Sprague-Dawley rat at 1 mg/kg, iv; type: ADME, organism-based; parameters: dose 1 mg/kg, route intravenous; details: in vivo; how it was run: as §1
[12] = Volume of distribution in Beagle dog at 1 mg/kg, iv; type: ADME, organism-based, Canis lupus familiaris; parameters: dose 1 mg/kg, route intravenous; details: in vivo; how it was run: as §1
[13] = Inhibition of HedgeHog pathway in mouse C3H10T1/2 cells assessed as inhibition of 20-(S)-hydroxysterol/22-(S)-hydroxysterol-induced osteoblastic differentiation after 72 hrs by alkaline phosphatase assay; details: C3H 10T1/2, 72 h
[14] = Oral bioavailability in CD1 mouse at 5 mg/kg; type: ADME, organism-based; details: in vivo
[15] = Toxicity in po dosed Ptc+/- Hic+/- mouse B837Tx cells allografted NOD/SCID mouse assessed as maximum tolerated dose after 5 days; type: organism-based; details: in vivo
How it was run: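 Tumor-bearing immunocompromised mice received repeat oral dosing for 5 days. MTD was defined as the dose tolerated by all animals (N = 3).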

[16] = Elimination half life in Sprague-Dawley rat at 1 mg/kg, iv; type: ADME, organism-based; parameters: dose 1 mg/kg, route intravenous; details: in vivo, read-out: beta t1/2 (converted); how it was run: as §1
[17] = Plasma clearance in CD1 mouse at 1 mg/kg, iv; type: ADME, organism-based; parameters: dose 1 mg/kg, route intravenous; how it was run: as §1
[18] = Antitumor activity against Ptc+/- Hic+/- mouse B837Tx cells allografted in NOD/SCID mouse assessed as median time to unmeasurable tumor volume at 30 mg/kg, po administered daily for 21 days; type: functional; how it was run: as §2
[19] = Plasma clearance in Beagle dog at 1 mg/kg, iv; type: ADME, organism-based, Canis lupus familiaris; parameters: dose 1 mg/kg, route intravenous; how it was run: as §1
[20] = Elimination half life in CD1 mouse at 1 mg/kg, iv; type: ADME, organism-based; parameters: dose 1 mg/kg, route intravenous; details: in vivo, read-out: beta t1/2 (converted); how it was run: as §1
[21] = Antitumor activity against Ptc+/- Hic+/- mouse B837Tx cells allografted in NOD/SCID mouse assessed as median time to unmeasurable tumor volume at 40 mg/kg, po administered daily for 21 days; type: functional; how it was run: as §2
Mus musculus = test: Antitumor activity against Ptc+/- Hic+/- mouse B837Tx cells allografted in NOD/SCID mouse assessed as effect on recurrence rate on post treatment at 40 mg/kg, po administered daily for 21 days; type: functional, organism-based; parameters: dose 40 mg/kg; how it was run: as §2
[22] = Antitumor activity against Ptc+/- Hic+/- mouse B837Tx cells allografted in NOD/SCID mouse assessed as tumor-free interval on 21 days post treatment at 40 mg/kg, po administered daily for 21 days; type: functional; how it was run: as §2
Protein smoothened = Protein smoothened (Homo sapiens, UniProt Q99835); test: Inhibition of human recombinant SMO expressed in mouse C3H10T1/2 cells assessed as inhibition of association of BODIPY-cyclopamine; type: cell-based, C3H 10T1/2
[23] = Antitumor activity against Ptc+/- Hic+/- mouse B837Tx cells allografted in NOD/SCID mouse assessed as median time to unmeasurable tumor volume at 80 mg/kg, po administered daily for 21 days; type: functional; how it was run: as §2
[24] = Antitumor activity against Ptc+/- Hic+/- mouse B837Tx cells allografted in NOD/SCID mouse assessed as tumor-free interval on 21 days post treatment at 80 mg/kg, po administered daily for 21 days; type: functional; how it was run: as §2

Chain of Protein smoothened (Q99835 whole entry): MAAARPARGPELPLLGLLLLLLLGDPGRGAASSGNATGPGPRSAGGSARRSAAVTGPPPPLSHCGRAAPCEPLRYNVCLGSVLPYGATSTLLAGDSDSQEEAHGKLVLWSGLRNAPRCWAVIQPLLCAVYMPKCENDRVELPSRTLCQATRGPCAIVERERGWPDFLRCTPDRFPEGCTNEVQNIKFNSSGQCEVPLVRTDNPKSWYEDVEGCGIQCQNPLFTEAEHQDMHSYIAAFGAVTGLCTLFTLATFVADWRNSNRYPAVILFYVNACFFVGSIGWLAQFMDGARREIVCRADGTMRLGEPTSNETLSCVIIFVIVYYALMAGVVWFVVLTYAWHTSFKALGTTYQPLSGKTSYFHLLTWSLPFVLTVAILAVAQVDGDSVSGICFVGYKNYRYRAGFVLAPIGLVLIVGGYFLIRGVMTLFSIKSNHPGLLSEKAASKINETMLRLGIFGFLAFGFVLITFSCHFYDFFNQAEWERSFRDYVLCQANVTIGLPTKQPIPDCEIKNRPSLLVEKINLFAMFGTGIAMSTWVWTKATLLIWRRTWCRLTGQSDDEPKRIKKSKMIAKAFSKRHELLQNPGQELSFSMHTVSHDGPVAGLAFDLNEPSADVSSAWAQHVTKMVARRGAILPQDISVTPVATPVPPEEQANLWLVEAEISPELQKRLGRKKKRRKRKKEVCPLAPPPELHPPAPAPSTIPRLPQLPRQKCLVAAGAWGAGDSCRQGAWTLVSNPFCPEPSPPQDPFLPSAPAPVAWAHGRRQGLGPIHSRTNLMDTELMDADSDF

With CC1=C2C[C@H]3[C@@H](CC[C@@H]4CNC(=O)CC[C@@]43C)[C@@H]2CC[C@@]2(C1)O[C@@H]1C[C@H](C)CN[C@H]1[C@H]2C the Vd [1] was 4.3 L/kg, the Vd [2] was 2 L/kg and the half-life [3] was 3.8 h. The bioavailability [4] was 100%, the bioavailability [5] was 97% and the half-life at 0.5 µM (in vitro; microsomes) was 1.08 h. For the same molecule, the bioavailability [6] was 100%, the clearance [7] was 10.5 mL/min/kg and the clearance [8] was 13.3 mL/min/kg. It also gave a half-life [9] of 6.5 h, an Activity [10] of 10 days and a Vd [11] of 4.9 L/kg. The Vd [12] was 3 L/kg, the EC50 [13] was 0.025 µM and the bioavailability [14] was 100%. It also gave an MTD at 120 h [15] of 30 mg/kg, a half-life [16] of 5.4 h and a clearance [17] of 8.33 mL/min/kg. It also gave an Activity [18] of 9 days, a clearance [19] of 5.5 mL/min/kg and a half-life [20] of 3 h.

CC1=C2C[C@H]3[C@@H](CC[C@@H]4C[C@H](NS(C)(=O)=O)CC[C@@]43C)[C@@H]2CC[C@@]2(C1)O[C@@H]1C[C@H](C)CN[C@H]1[C@H]2C [PATIDEGIB] gave a Vd [2] of 11 L/kg, a half-life [3] of 8.2 h and a bioavailability [4] of 100%. The bioavailability [5] was 50%, the half-life at 0.5 µM (in vitro; microsomes) was 1.42 h and the bioavailability [6] was 74%. The clearance [7] was 3.5 mL/min/kg, the clearance [8] was 15 mL/min/kg and the Activity [21] was 9 days. For the same molecule, the half-life [9] was 15.5 h, the Vd [11] was 30 L/kg and the Vd [12] was 15.3 L/kg. The Activity (Mus musculus) was “Active”, the EC50 [13] was 0.007 µM and the Activity [22] was 21 days. It also gave a bioavailability [14] of 100%, an MTD at 120 h [15] of 40 mg/kg and a half-life [16] greater than 24 h. For the same molecule, the IC50 (Protein smoothened) was 0.0014 µM, the clearance [17] was 12.3 mL/min/kg and the clearance [19] was 11 mL/min/kg. For the same molecule, the half-life [20] was 10.5 h.

CC1=C2C[C@H]3[C@@H](CC[C@@H]4Cc5[nH]ncc5C[C@@]43C)[C@@H]2CC[C@@]2(C1)O[C@@H]1C[C@H](C)CN[C@H]1[C@H]2C gave a Vd [1] of 13 L/kg, an Activity [23] of 9 days and a Vd [2] of 9 L/kg. For the same molecule, the half-life [3] was 5.6 h, the bioavailability [4] was 34% and the bioavailability [5] was 73%. It also gave a half-life at 0.5 µM (in vitro; liver microsomes) of 2 h, a bioavailability [6] of 84% and a clearance [7] of 125 mL/min/kg. The clearance [8] was 30 mL/min/kg, the half-life [9] was 6.8 h and the Vd [11] was 13 L/kg. It also gave a Vd [12] of 6 L/kg, an EC50 [13] of 0.013 µM and a bioavailability [14] of 52%. The MTD at 120 h [15] was 80 mg/kg, the half-life [16] was 1.2 h and the clearance [17] was 33.3 mL/min/kg. For the same molecule, the clearance [19] was 10 mL/min/kg, the Activity [24] was 19 days and the half-life [20] was 3 h.
